# Reference: ChEMBL document CHEMBL4049418, “6-OH-Phenanthroquinolizidine Alkaloid and Its Derivatives Exert Potent Anticancer Activity by Delaying S Phase Progression” (J Med Chem, 2017)
# Activity calls are given as the source filed them. The rule behind the calls is not given here.
# How the values were obtained:
# [1] = Resistance factor, ratio of IC50 for human HL60/MX2 cells to IC50 for human HL60 cells; type: functional
# How it was run: (§1)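 72 h treatment in triplicate; suspended lines (HL-60, K-562, K562/ADR, HL-60/MX2) read by MTT (4 h, SDS/isobutanol/HCl solubilization, 570 nm); adherent KB and KB/VCR (MEM, 10% FBS) by SRB after TCA fixation (540 nm); IC₅₀ by four-parameter logistic fit, mean of ≥3 independent experiments.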
# [2] = tested on: A549; experiment: Antiproliferative activity against human A549 cells assessed as reduction in viability after 72 hrs by SRB assay; type: functional, cell-based; details: A549, 72 h
# How it was run: (§2)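 Cells seeded and dosed in triplicate for 72 h. Suspension lines (HL-60, K-562, K562/ADR, HL-60/MX2) were read by MTT: 5 mg/mL MTT stock added, 4 h at 37 °C, formazan dissolved in 10% SDS/5% isobutanol/10 mM HCl, A570. Adherent lines were read by SRB: fixed with cold 10% TCA, stained with 0.4% SRB in 1% acetic acid, A540. IC50 from four-parameter logistic fit; mean of ≥3 independent experiments.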
# [3] = tested on: Bel-7402; experiment: Induction of apoptosis in human Bel7402 cells assessed as necrotic cells at 0.1 uM after 72 hrs by Annexin V/propidium iodide staining based flow cytometric analysis (reference value: 0.38%); type: functional
# How it was run: (§3)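 BEL-7402 cells (3 × 10⁵ per well, 6-well plates) exposed for 72 h. Harvested, PBS-washed, resuspended in cold binding buffer with annexin V–FITC and PI, and stained 15 min in the dark at room temperature. Early apoptotic, late apoptotic and necrotic fractions quantified by flow cytometry.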
# [4] = Antiproliferative activity against human KB/VCR cells after 72 hrs by SRB assay; type: functional, cell-based; how it was run: as §2
# [5] = tested on: Bel-7402; experiment: Antiproliferative activity against human Bel7402 cells assessed as reduction in viability after 72 hrs by SRB assay; type: functional, cell-based; details: Bel-7402, 72 h; how it was run: as §2
# [6] = Resistance factor, ratio of IC50 for human KB/VCR cells to IC50 for human KB cells; type: functional; how it was run: as §1
# [7] = tested on: Bel-7402; experiment: Induction of apoptosis in human Bel7402 cells assessed as early apoptotic cells at 0.1 uM after 72 hrs by Annexin V/propidium iodide staining based flow cytometric analysis (reference value: 3.66%); type: functional; how it was run: as §3
# [8] = tested on: K562; experiment: Antiproliferative activity against human K562 cells after 72 hrs by MTT assay; type: functional, cell-based; details: K562, 72 h; how it was run: as §2
# [9] = tested on: Bel-7402; experiment: Induction of apoptosis in human Bel7402 cells assessed as viable cells at 0.1 uM after 72 hrs by Annexin V/propidium iodide staining based flow cytometric analysis (reference value: 92.4%); type: functional; details: Bel-7402, 72 h, read-out: Activity
# [10] = tested on: Bel-7402; experiment: Induction of apoptosis in human Bel7402 cells assessed as late apoptotic cells at 0.1 uM after 72 hrs by Annexin V/propidium iodide staining based flow cytometric analysis (reference value: 3.6%); type: functional; how it was run: as §3
# [11] = tested on: Bel-7402; experiment: Induction of DNA damage in human Bel7402 cells assessed as increase in gamma-H2AX levels at 0.1 to 10 uM after 1 hr by Western blot analysis; type: functional, cell-based
# How it was run: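 BEL-7402 cells (1.5 × 10⁵ per well, 12-well plates) exposed to compounds for 1 h. Phospho-Chk1 Ser345, phospho-Chk2 Thr68 and γH2AX detected by Western blot. Camptothecin at 1 μM served as the DNA-damage reference.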
# [12] = tested on: KB; experiment: Antiproliferative activity against human KB cells after 72 hrs by SRB assay; type: functional, cell-based; how it was run: as §2
# [13] = tested on: U-118-MG; experiment: Antiproliferative activity against human U118MG cells after 72 hrs by SRB assay; type: functional, cell-based; details: pooled result: one value given for 25 cell lines, strains, targets or settings
# How it was run: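 Adherent cells seeded in 96-well plates and exposed in triplicate to compound for 72 h at 37 °C, humidified. Fixed with 10% ice-cold trichloroacetic acid, stained with 0.4% sulforhodamine B in 1% acetic acid, and absorbance read at 540 nm. IC50 fitted by four-parameter logistic; mean of at least three independent experiments.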
# [14] = tested on: K562/Adr; experiment: Antiproliferative activity against human K562/ADR cells after 72 hrs by MTT assay; type: functional, cell-based; how it was run: as §2
# [15] = Resistance factor, ratio of IC50 for human K562/ADR cells to IC50 for human K562 cells; type: functional; how it was run: as §1
# [16] = tested on: Bel-7402; experiment: Inhibition of DNA synthesis in human Bel7402 cells assessed as BrdU incorporation at 0.1 uM preincubated for 1 hr followed by BrdU addition for 30 mins by FITC/propidium iodide staining based flow cytometry (reference value: 35.5%); type: functional; design: scale not given: the % may be the effect or the level left
# How it was run: (§4)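 BEL-7402 cells (3 × 10⁵ per well) exposed to compounds 1 h, then labeled with 10 μM BrdU for 30 min; trypsinized, fixed in 70% ethanol at −20 °C ≥1 h, 2 N HCl 20 min, neutralized with 0.1 M borate, stained with anti-BrdU-FITC plus PI 30 min; BrdU-positive cells quantified by flow cytometry; three independent experiments, mean + SD.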
# [17] = tested on: K562/Adr; experiment: Effect on P-gp expression in human K562/ADR cells up to 10 uM after 24 hrs by Western blot analysis; type: functional, cell-based
# [18] = tested on: Bel-7402; experiment: Induction of apoptosis in human Bel7402 cells assessed as early apoptotic cells at 1 uM after 72 hrs by Annexin V/propidium iodide staining based flow cytometric analysis (reference value: 3.66%); type: functional; how it was run: as §3
# [19] = tested on: HL60/MX2; experiment: Antiproliferative activity against human HL60/MX2 cells after 72 hrs by MTT assay; type: functional, cell-based; details: HL60/MX2, 72 h; how it was run: as §2
# [20] = tested on: Bel-7402; experiment: Inhibition of DNA synthesis in human Bel7402 cells assessed as reduction in BrdU incorporation preincubated for 1 hr followed by BrdU addition for 30 mins by FITC/propidium iodide staining based flow cytometry; type: functional, cell-based; how it was run: as §4
# [21] = tested on: HL-60; experiment: Antiproliferative activity against human HL60 cells after 72 hrs by MTT assay; type: functional, cell-based; details: HL-60, 72 h; how it was run: as §2
# [22] = tested on: Bel-7402; experiment: Induction of apoptosis in human Bel7402 cells assessed as necrotic cells at 1 nM after 72 hrs by Annexin V/propidium iodide staining based flow cytometric analysis (reference value: 0.38%); type: functional
# [23] = tested on: Zip-177; experiment: Cell cycle arrest in human Zip-177 cells assessed as delay in progression of S-phase to G2-phase at 1 to 10 nM pre-treated with aphidicolin for 16 hrs followed by compound addition measured after 24 hrs by propidium iodide staining-based flow cytometric method; type: functional
# How it was run: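 Exponentially growing cells synchronized in early S phase with 0.2 μg/mL aphidicolin for 16 h. Cells released into fresh medium with or without compound for set times. Ethanol-fixed, stained with PI/RNase, and cell cycle distribution read by flow cytometry. Representative of three independent experiments.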
# [24] = tested on: Bel-7402; experiment: Inhibition of colony formation in human Bel7402 cells after 24 hrs by SRB staining-based plate colony formation assay; type: functional, cell-based
# How it was run: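 BEL-7402 cells seeded at 200 per well, treated in triplicate 24 h, washed twice with PBS, then grown 12 days in fresh medium; colonies stained with SRB and those ≥1 mm diameter counted; three independent experiments, mean ± SD.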
# [25] = tested on: K562; experiment: Cell cycle arrest in human K562 cells assessed as delay in progression of S-phase to G2-phase at 1 to 10 nM pre-treated with aphidicolin for 16 hrs followed by compound addition measured up to 24 hrs by propidium iodide staining-based flow cytometric method; type: functional
Structure (SMILES),Ratio IC50 [1],IC50 [2] [nM],Activity [3] [%],IC50 [4] [nM],IC50 [5] [nM],Ratio IC50 [6],Activity [7] [%],IC50 [8] [nM],viability at 0.1 µM [9] [%],Activity [10] [%],IC50 [12] [nM],IC50 [13] [nM],IC50 [14] [nM],Ratio IC50 [15],Activity [16] [%],IC50 [19] [nM],inhibition [20],IC50 [21] [nM],further results
COc1cc2c3c(c4cc(OC)c(OC)cc4c2cc1OC)[C@H](O)[C@@H]1CCCN1C3,1.3,283,0.37,65.2,110,1.1,2.86,98.4,94.6,2.22,58.2,167,138,1.4,32.5,278,Dose-dependent effect,213,Activity [11]: inactive; Activity [17]: inactive; Activity [18]: 2.56%
COc1cc2c3c(c4ccc(O)cc4c2cc1OC)CN1CCCC[C@@H]1C3,0.9,0.7,2.57,1,1.7,0.8,5.16,2.2,72.4,19.8,1.2,2.1,2.6,1.2,4.83,1.7,Dose-dependent effect,1.8,Activity [22]: 0.39%; Activity [23]: Active; inhibition [24]: Dose-dependent effect; Activity [25]: Active
